Test results taken from paper PMC4560520 (Drug Design, Development and Therapy, 2015).
Where two headings read alike, the source gives them in different places.

How the values were obtained:
[1] = cited from earlier work; for t1/2: mean ± SD
healthy subjects [2] = test: Multiple ascending dose; assay type: in vivo, human
healthy subjects [3] = details: cited from earlier work
healthy subjects [4] = details: febuxostat multiple 80 mg once-daily doses after a high-fat meal; cited from earlier work
XO enzyme = details: in vitro; ref data on file at LG Life Sciences; cited from earlier work
healthy subjects [5] = test: Safety and tolerability evaluation; assay type: in vivo, human
Method in brief: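 The single-dose part covered 10–600 mg; the multiple-dose part gave 100–800 mg orally once daily for 7 days after an overnight fast, with 8 active subjects per dose group. Adverse events came from a questionnaire or spontaneous reports. Renal toxicity was assessed with a NGAL test.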

[6] = SAD study incl. food effect: pharmacokinetics of LC350189 in plasma and urine; assay type: in vivo, human
CYP isoenzymes = details: incubated with CYP isoenzymes; preclinical, no reference given; cited from earlier work
dog = details: preclinical studies, no reference given; cited from earlier work
XO = XO (Homo sapiens, UniProt P47989); test: PK/PD relationship, Emax model; assay type: in vivo
Sequence of XO (P47989 whole entry): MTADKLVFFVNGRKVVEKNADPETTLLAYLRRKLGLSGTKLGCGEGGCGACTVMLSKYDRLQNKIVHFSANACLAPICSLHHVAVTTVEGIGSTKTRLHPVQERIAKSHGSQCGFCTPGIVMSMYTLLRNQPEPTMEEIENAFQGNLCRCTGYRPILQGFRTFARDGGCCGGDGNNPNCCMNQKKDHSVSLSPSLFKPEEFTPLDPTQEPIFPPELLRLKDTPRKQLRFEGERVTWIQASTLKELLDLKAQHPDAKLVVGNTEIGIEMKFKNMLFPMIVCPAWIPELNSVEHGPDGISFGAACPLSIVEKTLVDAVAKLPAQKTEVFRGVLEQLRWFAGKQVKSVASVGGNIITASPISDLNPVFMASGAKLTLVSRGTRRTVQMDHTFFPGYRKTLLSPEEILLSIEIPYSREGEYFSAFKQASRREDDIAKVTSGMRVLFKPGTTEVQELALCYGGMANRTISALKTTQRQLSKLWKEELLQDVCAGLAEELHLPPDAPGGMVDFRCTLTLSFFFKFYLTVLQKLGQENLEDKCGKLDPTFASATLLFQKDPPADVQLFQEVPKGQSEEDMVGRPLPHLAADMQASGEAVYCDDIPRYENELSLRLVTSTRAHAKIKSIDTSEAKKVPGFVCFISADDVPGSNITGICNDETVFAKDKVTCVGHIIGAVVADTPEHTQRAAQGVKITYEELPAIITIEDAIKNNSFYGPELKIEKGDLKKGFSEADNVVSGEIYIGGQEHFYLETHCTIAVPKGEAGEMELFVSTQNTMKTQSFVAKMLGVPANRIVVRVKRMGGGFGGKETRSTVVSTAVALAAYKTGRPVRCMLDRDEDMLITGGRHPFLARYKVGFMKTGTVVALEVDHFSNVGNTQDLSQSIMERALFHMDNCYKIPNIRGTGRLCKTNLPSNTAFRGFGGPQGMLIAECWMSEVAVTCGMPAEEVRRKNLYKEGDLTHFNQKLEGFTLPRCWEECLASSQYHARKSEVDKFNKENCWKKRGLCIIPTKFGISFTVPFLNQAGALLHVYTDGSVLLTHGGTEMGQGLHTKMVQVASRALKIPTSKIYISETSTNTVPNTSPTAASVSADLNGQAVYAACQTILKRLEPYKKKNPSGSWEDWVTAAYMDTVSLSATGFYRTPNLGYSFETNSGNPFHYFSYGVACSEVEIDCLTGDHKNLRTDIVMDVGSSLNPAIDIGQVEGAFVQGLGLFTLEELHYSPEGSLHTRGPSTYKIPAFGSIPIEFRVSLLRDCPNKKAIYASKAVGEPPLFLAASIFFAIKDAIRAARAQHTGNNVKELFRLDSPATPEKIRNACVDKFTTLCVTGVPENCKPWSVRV

SUA = details: in vivo study; ref data on file at LG Life Sciences; cited from earlier work
rat = details: preclinical studies, no reference given; cited from earlier work
healthy subjects [7] = test: Single ascending dose; assay type: in vivo, human; details: for Change in Cmean,24 of serum uric acid from baseline: Day 1, mean (SD), n=8
Method in brief: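 Healthy volunteers got a single oral dose on day 1, fasted, with placebo on day -1 for baseline and standardized meals. Serial blood was taken on days -1 and 1; aliquots were stored at -70°C. Serum uric acid, xanthine and hypoxanthine were measured by a validated assay. Cmean,24 = noncompartmental AUC0–24/24, as % change from baseline. Urinary Ae = urine volume × concentration.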

liver microsome = details: in vitro liver microsome study; preclinical, no reference given; cited from earlier work
[8] = 200 mg, fed (high-fat diet) vs fasting

Cc1nc(-c2ccc(OCC(C)C)c(C#N)c2)sc1C(=O)O [Febuxostat, febuxostat]
t1/2 ([1]; febuxostat 40 mg): 10.3 ± 7.4 h | t1/2 ([1]; febuxostat 70 mg): 12.5 ± 7.7 h | Tmax ([1]; febuxostat): ~ 1 hour | Maximum percentage decrease from baseline in Cmean,24 for SUA (healthy subjects [2]; febuxostat group (80 mg once daily for 7 days)): 58.8% | Maximum percentage decrease from baseline in Cmean,24 (healthy subjects [3]; febuxostat 40 mg dose group): ~ 40% | Maximum percentage decrease from baseline in Cmean,24 (healthy subjects [3]; febuxostat 90 mg dose group): 60% | Inhibition of the enzyme (XO), Emax (healthy subjects [3]; febuxostat): 81.4% | Allergic reaction, subjects (healthy subjects [3]; previous febuxostat multiple-dose study): six out of 118 subjects | Change by food in the percentage decrease in SUA concentration (healthy subjects [4]): no clinically significant change | Change of AUC by food (healthy subjects [4]): slight decrease

CC(C)n1cc(C#N)c2cc(-n3cc(C(=O)O)cn3)ccc21 [LC350189]
Inhibition of XO enzyme activity (XO enzyme): comparable to febuxostat | Allergic reaction (healthy subjects [5]; SAD and MAD): no allergic reaction | Renal toxicity according to the NGAL test (healthy subjects [5]; SAD and MAD): no signals of renal toxicity | Tolerability (healthy subjects [5]; single and multiple oral administrations, dose range 10–800 mg): well tolerated | Geometric mean ratio (90% CI) of AUClast with and without food ([6]; 200 mg single dose): 0.973 (0.837–1.131) | Geometric mean ratio (90% CI) of Cmax, fed vs fasting ([6]; 200 mg single dose): 0.624 (0.485–0.802) | Decrease of Cmax by food [6, 8]: 38% | Delay of absorption by food [6, 8]: ~ 2 hours | Time up to which plasma concentrations were detected ([6]; SAD low-dose groups (10 mg, 25 mg, 50 mg), LLOQ 5 ng/mL): up to 48 hours | half-life ([6]; male, human, plasma, oral, t1/2, overall, approximate): ~600 min | Metabolic stability (CYP isoenzymes): metabolically stable | Dose up to which no significant toxicity was found (dog): 200 mg/kg | Change in Cmean,24 of serum uric acid from baseline (healthy subjects [2]; MAD 800 mg once daily for 7 days, fasted, Day 7, mean (SD), n=6): −91.2% | Amount of uric acid excreted in the urine relative to baseline (healthy subjects [2]; after multiple administrations): one-third to one-tenth of the baseline level | Maximum percentage decrease from baseline in Cmean,24 for SUA (healthy subjects [2]; after multiple administrations of LC350189): 91.2% | Increase of Cmean,24 of xanthine (healthy subjects [2]; after multiple administrations, day 7): three-to eight-fold | Emax (maximum percentage decrease in Cmean,24 of SUA) (XO; Emax model, day 7, MAD, 95% CI 94.8%–105.4%): 100.1% | Inhibition of XO activity (XO; multiple doses at 100 mg, AUC at steady state close to EAUC50): ~50% | Emax (XO; read-out: Inhibition of XO based on the Emax model): ~100% | Reduction of SUA (SUA): sufficiently reduced SUA | Dose up to which no significant toxicity was found (rat): 12.5 mg/kg | Change in Cmean,24 of serum uric acid from baseline (healthy subjects [7]; SAD single oral 200 mg, fasting): −22.9% | Change in Cmean,24 of serum uric acid from baseline (healthy subjects [7]; SAD single oral 600 mg, fasted): −31.7% | Increase of Cmean,24 of xanthine (healthy subjects [7]; after a single dose): two- to seven-fold | Metabolic stability (liver microsome): metabolically stable
